Data as given in ChEMBL document CHEMBL1141109, “Synthesis of an estrogen receptor beta-selective radioligand: 5-[18F]fluoro-(2R,3S)-2,3-bis(4-hydroxyphenyl)pentanenitrile and comparison of in vivo distribution with 16alpha-[18F]fluoro-17beta-estradiol” (J Med Chem, 2005).
Values belong to the molecule of their own block, whether it stands above or below them.

Columns and labels:
[1] = Biodistribution of [18F]FES in alpha estrogen receptor knock out mouse muscle after 30 min; (n=3); assay type: ADME, organism-based, Muscle tissue; details: in vivo, 0.5 h
[2] = Biodistribution of [18F]FES in beta estrogen receptor knock out mouse kidney after 30 min(n=2); mice in nonestrus stage; assay type: ADME, organism-based; details: in vivo, 0.5 h
[3] = Biodistribution of [18F]-FES in alpha estrogen receptor knock out mouse bone after 2 h; (n=3); assay type: ADME, organism-based, Bone element; details: in vivo
In short: (§1)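 Female αERKO mice were rested 48 h after shipping and fed estrogen-free chow. They were staged by daily vaginal smears and studied in diestrus. Each received 13 µCi [18F]FES in 100 µL 10% ethanol/saline and was sacrificed at 30 min, 1 h or 2 h (n = 3 per time). Tissue uptake is given as %ID/g ± SD.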

[4] = Biodistribution of [18F]FES in beta estrogen receptor knock out mouse blood after 1 h; (n=3); assay type: ADME, organism-based; details: in vivo
[5] = Biodistribution of [18F]-FES in beta estrogen receptor knock out mouse brain after 30 min; (n=3); assay type: ADME, organism-based; details: in vivo, 0.5 h
In short: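 βERKO mice rested 48 h after shipping, fed estrogen-free chow and staged by vaginal smears. Repeated swabbing caused pseudopregnancy in some, so this group was studied in estrus. Mice given [18F]FES were sacrificed at 30 min (n = 3). Uptake is reported as %ID/g ± SD.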

[6] = Biodistribution of [18F]-FES in beta estrogen receptor knock out mouse heart after 30 min; (n=3); assay type: ADME, organism-based; details: in vivo, 0.5 h
In short: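 Female βERKO mice in estrus were used because repeated swabbing had induced pseudopregnancy. They were fed estrogen-free chow. Each received 13 µCi [18F]FES in 100 µL 10% ethanol/saline and was sacrificed at 30 min, 1 h or 2 h (n = 3 each). Tissue uptake is given as %ID/g ± SD.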

[7] = Biodistribution of [18F]-FES in alpha estrogen receptor knock out mouse liver after 1 h; (n=3); assay type: ADME, organism-based; details: in vivo; in short: as §1
[8] = Biodistribution of [18F]FES in beta estrogen receptor knock out mouse muscle after 2 h; (n=3); assay type: ADME, organism-based, Muscle tissue; details: in vivo
[9] = Biodistribution of [18F]FES in beta estrogen receptor knock out mouse spleen after 1 h; (n=3); assay type: ADME, organism-based; details: in vivo
[10] = Biodistribution of [18F]FES in beta estrogen receptor knock out mouse uterus after 1 h; (n=3); assay type: ADME, organism-based; details: in vivo
[11] = Biodistribution of [18F]FES in alpha estrogen receptor knock out mouse fat after 1 h; (n=3); assay type: ADME, organism-based, Adipose tissue; details: in vivo
In short: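 Female αERKO mice rested 48 h after shipping and fed estrogen-free chow. Estrous stage was checked by daily vaginal smears, and mice were used in diestrus. Each received 13 µCi [18F]FES in 100 µL 10% ethanol/saline. Animals were sacrificed at 30 min, 1 h or 2 h (n = 3 each). Tissue uptake is reported as %ID/g ± SD.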

[12] = Biodistribution of [18F]FES in beta estrogen receptor knock out mouse bone after 2 h; (n=3); assay type: ADME, organism-based, Bone element; details: in vivo
[13] = Biodistribution of [18F]FES in alpha estrogen receptor knock out mouse fat after 30 min; (n=3); assay type: ADME, organism-based, Adipose tissue; details: in vivo, 0.5 h; in short: as §1
[14] = Biodistribution of [18F]-FES in alpha estrogen receptor knock out mouse muscle after 1 h; (n=3); assay type: ADME, organism-based, Muscle tissue; details: in vivo; in short: as §1
[15] = Biodistribution of [18F]FES in alpha estrogen receptor knock out mouse spleen after 2 h; (n=3); assay type: ADME, organism-based; details: in vivo
[16] = Biodistribution of [18F]-FEDPN in beta estrogen receptor knock out mouse thymus after 30 min; (n=3); assay type: ADME, organism-based; details: in vivo, 0.5 h
In short: (§2)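 ERKO female mice (αERKO or βERKO), rested 48 h after shipping, placed on estrogen-free chow, and staged by daily vaginal smears. Injected in a nonestrous stage with 11 µCi [18F]FEDPN in 130 µL of 10% ethanol/saline. Killed at 30 min, 1 h or 2 h. Organs counted and reported as %ID/g ± SD, three animals per point.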

[17] = Biodistribution of [18F]FEDPN in rat lung after 30 min when given in tail vein; (n=5); assay type: ADME, organism-based; details: in vivo, iv, 0.5 h
In short: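 Immature female Sprague–Dawley rats (<25 days old) under isoflurane/O2 got 20 µCi tracer in 150 µL 20% ethanol/saline by tail vein. […] Rats were killed at 30 min, 1 h or 2 h. Organs were blotted, weighed and gamma-counted against an injectate standard. Data are %ID/g ± SD, five rats per point.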

[18] = Biodistribution of [18F]FEDPN in beta estrogen receptor knock out mouse fat after 2 h; (n=3); assay type: ADME, organism-based, Adipose tissue; details: in vivo
In short: (§3)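 αERKO and βERKO mice, staged by daily vaginal smears and kept on estrogen-free chow, were studied in a nonestrous stage. Each mouse received 11 μCi of tracer in 130 μL of 10% ethanol/saline. Mice were killed at 30 min, 1 h or 2 h (n = 3 each). Organs were removed, blotted, weighed and gamma-counted against an injectate standard. Uptake is given as %ID/g ± SD.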

[19] = Biodistribution of [18F]FEDPN in alpha estrogen receptor knock out mouse bone after 2 h; (n=3); assay type: ADME, organism-based, Bone element; details: in vivo; in short: as §2
[20] = Biodistribution of [18F]-FEDPN in rat fat after 2 hr when given in tail vein; (n=5); assay type: ADME, organism-based, Adipose tissue; details: in vivo, iv
In short: (§4)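 Immature female Sprague–Dawley rats (<25 days old) anesthetized with isoflurane/O2. Given 20 µCi tracer by tail vein in 150 µL of 20% ethanol/saline. […] Killed at 30 min, 1 h or 2 h. Blood and organs blotted, weighed and gamma-counted against a standard dilution of the injectate. Reported as %ID/g ± SD, n=5.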

[21] = Biodistribution of [18F]-FEDPN in rat liver after 2 hr when given in tail vein; (n=5); assay type: ADME, organism-based; details: in vivo, iv; in short: as §4
[22] = Biodistribution of [18F]-FEDPN in rat thymus after 1 hr when given in tail vein; (n=5); assay type: ADME, organism-based; details: in vivo, iv; in short: as §4
[23] = Biodistribution of [18F]FEDPN in alpha estrogen receptor knock out mouse blood after 1 h; (n=3); assay type: ADME, organism-based; details: in vivo; in short: as §2
[24] = Biodistribution of [18F]FEDPN in beta estrogen receptor knock out mouse ovaries after 1 h; (n=3); assay type: ADME, organism-based, Female gonad; details: in vivo; in short: as §3
[25] = Biodistribution of [18F]FEDPN in beta estrogen receptor knock out mouse blood after 30 min; (n=3); assay type: ADME, organism-based; details: in vivo, 0.5 h; in short: as §3
[26] = Biodistribution of [18F]FEDPN in beta estrogen receptor knock out mouse heart after 30 min; (n=3); assay type: ADME, organism-based; details: in vivo, 0.5 h; in short: as §3
[27] = Biodistribution of [18F]FEDPN in alpha estrogen receptor knock out mouse ovaries after 30 min; (n=3); assay type: ADME, organism-based, Female gonad; details: in vivo, 0.5 h; in short: as §3
[28] = Biodistribution of [18F]FEDPN in alpha estrogen receptor knock out mouse kidney after 1 h; (n=3); assay type: ADME, organism-based; details: in vivo; in short: as §2
[29] = Biodistribution of [18F]-FEDPN in alpha estrogen receptor knock out mouse spleen after 1 h; (n=3); assay type: ADME, organism-based; details: in vivo; in short: as §2
[30] = Biodistribution of [18F]FEDPN in alpha estrogen receptor knock out mouse spleen after 2 h; (n=3); assay type: ADME, organism-based; details: in vivo; in short: as §3
[31] = target: T1, Estrogen receptor (Mus musculus) (UniProt O08537+P19785); assay: Ratio of [18F]FEDPN uptake in ovaries of ERbeta KO-mouse and ERalpha KO-mouse (nonestrus) after 2 hr
T1 sequence (O08537 whole entry, looked up): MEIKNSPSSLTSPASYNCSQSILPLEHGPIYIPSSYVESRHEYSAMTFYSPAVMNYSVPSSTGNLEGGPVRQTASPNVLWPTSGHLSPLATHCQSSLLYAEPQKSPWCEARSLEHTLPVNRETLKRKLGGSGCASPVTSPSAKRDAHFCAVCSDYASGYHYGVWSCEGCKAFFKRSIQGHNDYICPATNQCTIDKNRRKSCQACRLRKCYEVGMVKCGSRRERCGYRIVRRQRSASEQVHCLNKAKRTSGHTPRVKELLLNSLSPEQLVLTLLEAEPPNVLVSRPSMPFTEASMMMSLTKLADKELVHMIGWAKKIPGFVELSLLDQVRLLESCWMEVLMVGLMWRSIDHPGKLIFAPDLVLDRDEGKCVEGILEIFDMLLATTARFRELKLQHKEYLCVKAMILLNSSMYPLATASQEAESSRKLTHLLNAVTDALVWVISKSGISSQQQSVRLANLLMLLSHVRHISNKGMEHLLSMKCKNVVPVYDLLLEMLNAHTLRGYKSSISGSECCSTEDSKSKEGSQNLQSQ
T1 sequence (P19785 whole entry, looked up): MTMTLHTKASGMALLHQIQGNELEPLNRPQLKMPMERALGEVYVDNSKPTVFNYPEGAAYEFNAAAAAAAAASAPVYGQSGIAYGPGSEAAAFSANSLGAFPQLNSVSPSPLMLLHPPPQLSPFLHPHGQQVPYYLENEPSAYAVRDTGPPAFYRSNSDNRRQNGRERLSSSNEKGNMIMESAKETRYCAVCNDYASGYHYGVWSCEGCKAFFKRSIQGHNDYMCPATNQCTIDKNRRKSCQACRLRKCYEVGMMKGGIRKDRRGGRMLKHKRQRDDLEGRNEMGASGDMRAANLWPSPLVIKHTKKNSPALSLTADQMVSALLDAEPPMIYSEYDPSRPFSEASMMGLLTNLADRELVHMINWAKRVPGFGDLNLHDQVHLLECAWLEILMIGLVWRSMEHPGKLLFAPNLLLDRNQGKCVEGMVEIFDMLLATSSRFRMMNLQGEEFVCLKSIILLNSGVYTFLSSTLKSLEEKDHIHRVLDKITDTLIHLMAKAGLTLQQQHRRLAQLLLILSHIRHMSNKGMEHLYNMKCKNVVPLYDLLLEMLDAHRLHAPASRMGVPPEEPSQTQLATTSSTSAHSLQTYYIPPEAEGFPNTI

[32] = target: T1, Estrogen receptor (Mus musculus); assay: Ratio of [18F]FEDPN uptake in uterus of ERbeta KO-mouse (diestrus) and ERalpha KO-mouse (nonestrus) after 30 min

- Biodistribution [1]: 0.77 %ID/g
- Biodistribution [2]: 4.44 %ID/g
- Biodistribution [3]: 0.23 %ID/g
- Biodistribution [4]: 0.3 %ID/g
- Biodistribution [5]: 0.71 %ID/g
- Biodistribution [6]: 1.04 %ID/g
- Biodistribution [7]: 5.24 %ID/g
- Biodistribution [8]: 0.54 %ID/g
- Biodistribution [9]: 0.91 %ID/g
- Biodistribution [10]: 9.81 %ID/g
- Biodistribution [11]: 0.14 %ID/g
- Biodistribution [12]: 0.53 %ID/g
- Biodistribution [13]: 1.51 %ID/g
- Biodistribution [14]: 0.18 %ID/g
- Biodistribution [15]: 0.18 %ID/g
Compound: C[C@]12CC[C@@H]3c4ccc(O)cc4CC[C@H]3[C@@H]1C[C@@H](F)[C@@H]2O [FLUOROESTRADIOL]

- Biodistribution [16]: 1.2 %ID/g
- Biodistribution [17]: 0.71 %ID/g
- Biodistribution [18]: 0.09 %ID/g
- Biodistribution [19]: 5.45 %ID/g
- Biodistribution [20]: 0.1 %ID/g
- Biodistribution [21]: 0.62 %ID/g
- Biodistribution [22]: 0.29 %ID/g
- Biodistribution [23]: 0.42 %ID/g
- Biodistribution [24]: 0.41 %ID/g
- Biodistribution [25]: 0.79 %ID/g
- Biodistribution [26]: 1.6 %ID/g
- Biodistribution [27]: 1.06 %ID/g
- Biodistribution [28]: 2.97 %ID/g
- Biodistribution [29]: 0.61 %ID/g
- Biodistribution [30]: 0.12 %ID/g
- Ratio [31]: 0.61
- Ratio [32]: 1.67
Compound: N#C[C@H](c1ccc(O)cc1)[C@@H](CCF)c1ccc(O)cc1
